Screening data deposited in PubChem BioAssay by several laboratories.
Shown are actives, neighbours in structure and some others; about 2.8% of the full set was active somewhere.
eIF4E-4G inh = inhibitors of eIF4E and eIF4G interaction in translation initiation; P63073+Q04637; TR-FRET eIF4E-eIF4GI(517-606) binding, 2 h; inhibition, % at 21.7 µM; hit rate 0.37% among 220,000;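 note: 0% = full FRET control wells and 100% = background wells lacking eIF4GI fragment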
RBBP9 inh = blocks human serine hydrolase RBBP9; O75884; recombinant RBBP9, FP-Rh probe fluorescence polarization; inhibition, % at 7.94 µM; hit rate 0.2% among 220,000; AID 1515;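 active = inhibition above the campaign mean of all tested compounds plus 3 SD, cut at about 14% in these data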;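 note: plate controls were DMSO wells with RBBP9 for no effect and wells lacking RBBP9 protein for full effect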
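System: RBBP9 protein | Quantity: 2.5 µM RBBP9 dispensing solution, before mixing | Reagent: FP-Rh probe, 375 nM dispensing solution | Timing: Enzyme-compound preincubation 30 min, then probe labeling 45 min, 25 °C | Measured by: Fluorescence polarization | Read-out: % inhibition | Replication: One well per compound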
14-3-3 Bad inh = disrupts binding of bovine 14-3-3 zeta to phospho-Bad peptide | P63103 | TR-FRET 14-3-3zeta/Dy647-pBad peptide displacement, 1 h | inhibition, % at 21.7 µM | hit rate 0.71% among 220,000 | AID 781;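 active = inhibition above about 70%, limit read from the data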;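 note: 0% = full 14-3-3 plus peptide FRET controls and 100% = background without 14-3-3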
Wee1 degr inh = human Wee1 degradation inhibition, primary screen; HeLa Luc-Wee1K328M stability, luciferase luminescence; 100% = proteasome inhibitor MG132 effect; hit rate 1.2% among 220,000; P30291; AID 1321; reporter increase, % at 5 µM;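 active = activation above the mean of all tested compounds plus 3 SD, set per screening run, cut at about 8.8% in these data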;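 note: cells exposed to compound for 20 h before luminescence read; 0% = DMSO alone and 100% = MG132 at 30 µM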
Target sequence (P30291 whole entry K328M): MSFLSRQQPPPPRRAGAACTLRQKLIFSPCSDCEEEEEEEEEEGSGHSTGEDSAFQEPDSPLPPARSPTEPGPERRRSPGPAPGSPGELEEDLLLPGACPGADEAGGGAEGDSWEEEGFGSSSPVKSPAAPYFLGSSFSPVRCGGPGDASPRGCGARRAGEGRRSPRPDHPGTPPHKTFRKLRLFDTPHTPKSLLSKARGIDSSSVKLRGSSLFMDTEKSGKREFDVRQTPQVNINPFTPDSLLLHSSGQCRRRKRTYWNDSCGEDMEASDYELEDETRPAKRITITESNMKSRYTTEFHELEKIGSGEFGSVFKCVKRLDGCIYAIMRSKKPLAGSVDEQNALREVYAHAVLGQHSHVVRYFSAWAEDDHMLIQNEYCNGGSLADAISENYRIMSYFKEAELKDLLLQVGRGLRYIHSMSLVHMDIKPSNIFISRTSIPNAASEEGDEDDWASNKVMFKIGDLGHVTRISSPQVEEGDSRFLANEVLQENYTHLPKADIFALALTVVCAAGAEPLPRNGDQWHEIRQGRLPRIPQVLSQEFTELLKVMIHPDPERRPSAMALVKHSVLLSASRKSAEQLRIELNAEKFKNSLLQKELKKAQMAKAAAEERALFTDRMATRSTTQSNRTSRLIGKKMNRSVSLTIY
p47phox inh = p47phox (human) inhibition | p47phox/p22phox peptide binding, fluorescence polarization, 2 h | inhibition, % at 24.7 µM | hit rate 0.53% among 220,000 | AID 1274;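 note: 0% = p47phox with labelled peptide and 100% = labelled peptide alone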
An asterisk follows results filed as active; · = no result given; + = active, no number; [ ] = another dose, or the depositor's remark.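 Rule for the calls, unless noted: active = inhibition above about 30% (limit read from the data); inactive = the rest.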

SMILES	eIF4E-4G inh	RBBP9 inh	14-3-3 Bad inh	Wee1 degr inh	p47phox inh
O=C(Nc1nc2ccccc2c(=O)s1)c1ccco1	-3	-13	3	10*	3
COc1ccc(Cc2nnc(SCC(=O)N3CCCCC3)o2)cc1	0	1	-15	0	-13
CN(C)CCNC(=O)C(=O)C1C(=O)Nc2ccccc21 (stereo unspecified)	4	-9	-2	-1	0
CCCN1C(=O)C2(/C(=C(\O)c3ccc4c(c3)OCCO4)C(=O)C(=O)N2CCCOC)c2ccccc21 (stereo unspecified)	7	-2	35	-1	-7
O=C(O)c1cc2cc(Cl)cc(Cl)c2oc1=O	7	0	83*	0	-5
C=CCOc1ccccc1CN1CCSCC1	-11	0	80*	0	-1
CCOC(=O)C(C)Oc1cccc2c(=O)n(CC(=O)NCc3ccc(F)cc3)ccc12 (stereo unspecified)	-9	-1	-2	1	1
CCCCCCc1nc2ccccc2c(=O)n1NC(=O)c1c(O)c2cccc3c2n(c1=O)CC3	·	0	·	-2	·
CCn1c(-c2nn(-c3ccc(C)cc3)ccc2=O)n[nH]c1=S	-6	3	88*	-2	-9
C/C(CC(=O)Nc1ccc2c(c1)OCO2)=N\NC(=O)c1ccc(N)cc1	5	-6	2	9.6*	-15
N#Cc1cc2c(nc1Cl)CCC2	-2	6	4	1	-4
Cc1nc2ccsc2c(=O)n1-c1ccc(Cl)cc1	-9	2	5	1	4
O=C(Nc1ccccc1C(=O)NCc1ccc(Cl)cc1)c1ccco1	-8	-1	34	-1	31*
O=C(O)c1ccccc1-c1ccccc1C(=O)Nc1ccc2c(c1)[nH]c(=O)c1ccccc12	1	-12	-3	0	-70
CCN(CCO)Cc1csc2ccc(Cl)cc12	15	-6	-11	5	-5
O=C1CN=C(Nc2ccccc2)N1Cc1cccs1	1	-6	72*	-2	-17
COc1ccc(C(=O)Nc2cccc(-c3cc4ccccc4oc3=O)c2)cc1[N+](=O)[O-]	6	0	75*[fluorescence artefact?]	2	32*
O=C1c2sc3nc4c(c(=O)n3c2C(=O)N1c1ccccc1)CCC4	-1	-10	8	0	-4
Cc1cccc(NC(=S)NCC(c2cccnc2)N(C)C)c1 (stereo unspecified)	0	0	-4	1	-10
CCCCCC(=O)N1CCCCC1	2	-1	3	0	4
CCOC(=O)c1cc(-c2ccccc2)sc1NC(=O)C(C)(C)C	1	-3	-2	-1	5
COC(=O)c1sccc1NC(=O)Cn1nnc(-c2ccccc2C)n1	-1	0	-8	-2	-6
COCC(=O)O[C@]1(CCN(C)CCCc2nc3ccccc3[nH]2)CCc2cc(F)ccc2[C@@H]1C(C)C	-17	·	7	·	-2
C=CCn1c(SCc2ccccc2C#N)nnc1-c1cc(Br)ccc1O	-1	-3	1	10*	-8
COc1ccc(NC(=O)Nc2nc(C)cc(C)n2)c(OC)c1	-3	-10	-11	2	0
SMILES	eIF4E-4G inh	RBBP9 inh	14-3-3 Bad inh	Wee1 degr inh	p47phox inh
COc1ccc(OC)c(NS(=O)(=O)Cc2ccccc2)c1	14	3	87*[fluorescence artefact?]	-2	8
O=C(CNC(=S)N(CCCN1CCOCC1)Cc1cccs1)NC1CC1	1	-1	-24	0	-12
NS(=O)(=O)c1cccc(NC(=O)COC(=O)c2cc(Cl)ccc2[N+](=O)[O-])c1	-12	-7	2	1	-3
Cc1c(Cl)cccc1N1CC(C(=O)Nc2nccs2)CC1=O (stereo unspecified)	·	-2	·	3	+
CCn1c(=O)c(C(=O)NNS(=O)(=O)c2ccc(Cl)cc2)c(O)c2ccccc21	-1	-4	0	-2	-14
Cc1cccc(NC(=O)c2cc3cc([N+](=O)[O-])ccc3s2)n1	2	-4	89*	0	3
COc1cccc2c1C(=O)c1c(O)c3c(c(O)c1C2=O)C[C@@](O)(C(C)=O)C[C@@H]3O[C@H]1C[C@H](N)[C@H](O)[C@H](C)O1	10	27*	-15	-4	-253
CCOc1cc(C)c(S(=O)(=O)Nc2ccc(Cl)cn2)cc1C	5	-2	32	-2	1
CN1CCN(/N=C/c2ccc(N(c3ccccc3)c3ccccc3)cc2)CC1	3	8	2	2	46*
O=C(O)c1cccc(-n2cccc2/C=C2/NC(=O)N(c3ccc(Cl)cc3)C2=O)c1	71*	-7	94*	-2	-37
COc1ccc(-c2nnn(CC(=O)NCc3ccc4c(c3)OCO4)n2)cc1OC	7	2	40	5	34*
CCCOc1ccc(/C=N\NC(=O)CCc2n[nH]c(=O)[nH]c2=O)cc1OC	-4	-5	8	9.6*	5
CC(=O)Nc1ccc(NC(=O)C(C)Sc2nnc(-c3cccs3)o2)cc1 (stereo unspecified)	0	-2	-2	2	-1
CCOCCCNC(=S)N1CCN(Cc2ccc3c(c2)OCO3)CC1	0	4	95*	-3	-8
CN(CCC1CCCCO1)C(=O)CCc1nnc(C2CCCCC2)o1 (stereo unspecified)	6	-3	12	1	7
O=C(CSc1nc(-c2ccccc2)nc2c1Cc1ccccc1O2)Nc1ccccc1	3	-11	0	-2	-10
CCN(CC)c1ccc(C(=S)NC2CCCCC2)cc1	-2	-5	-4	-1	-5
CC(=O)N1c2c(cc(Br)cc2S(=O)(=O)N2CCN(c3ccccn3)CC2)CC1C (stereo unspecified)	3	-4	88*	-1	-25
O=S(=O)(Nc1ccncc1Cl)c1cc(Cl)ccc1Cl	4	10	2	-3	-7
CCOC(=O)c1cccc(N2C(=O)c3ccccc3S2(=O)=O)c1	3	6	4	-1	81*
NC(=S)N/N=C/c1coc2c(ccc3ccccc32)c1=O	10	2	89*[fluorescence artefact?]	3	-15
COC(=O)CCSC(=S)N1CCOCC1	-1	-2	4	-1	-22
Cc1ccc(N2C(=O)CC3(CC4C=CC3C4)C2=O)cc1 (stereo unspecified)	-5	-7	2	-3	-9
C=CCN(c1ccccc1)S(=O)(=O)c1cccc(C(=O)O)c1	0	-3	70*	-1	-10
COc1ccc2nc(-n3c(O)c(C4=c5ccccc5=NC4=O)[nH]c3=S)sc2c1	52*[fluorescence artefact?]	-1	96*[fluorescence artefact?]	0	26
CCN(CC)S(=O)(=O)c1cccc(C(=O)N/N=C2\CC(=O)CC(C)(C)C2)c1	3	1	-5	9.5*	·
